In test [1] the test system is Plasmodium falciparum. As to the kind of experiment: Parasite viability index for Plasmodium falciparum Indochina W2 by [3H]hypoxanthine uptake. In kind it is functional, organism-based.
Test [2] in a line: Potency to inhibit Indochina(W-2) clone relative to artemisinin. In kind it is functional. The essentials:
(§1)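 Ratio of artemisinin IC50 to test-compound IC50, both measured in the same [3H]hypoxanthine microdilution assay against the named clone. Parasites were at 0.5% parasitemia and 1% hematocrit, exposed for 24 h at 37 °C under low oxygen, then labelled for 18–20 h. IC50s came from a four-parameter logistic fit of duplicate wells.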

The test system of test [3] is Plasmodium falciparum. Kind of test: Inhibition of Plasmodium falciparum D6 (Sierra Leone) by [3H]hypoxanthine uptake. In kind it is functional, organism-based.
A short description of test [4]: Potency to inhibit African Sierra Leone(D-6) clone relative to artemisinin. In kind it is functional. The essentials: as §1

The values that follow come from ChEMBL document CHEMBL1125468, “Extraordinarily potent antimalarial compounds: new, structurally simple, easily synthesized, tricyclic 1,2,4-trioxanes” (J Med Chem, 1992).

Each structure is given as a SMILES string. Converted amounts (≈) assume the structure as drawn.

In general, IC50 refers to the concentration that gives 50% inhibition.

As for `C=CCOCC[C@@H]1CCC[C@@H]2CC[C@]3(C)OO[C@]21[C@@H](OC)O3`, the figures for the half-maximal inhibitory concentration (IC50) with Plasmodium falciparum [1] and with Plasmodium falciparum [3] were 0.6 ng/mL (≈ 1.92 nM) and 5.5 ng/mL (≈ 17.6 nM), respectively. Besides, the Relative potency worked out at 2.3 in test [2] and 0.7 in test [4].

Take `CO[C@H]1O[C@]2(C)CC[C@H]3CCC[C@@H](CCOC(=O)c4ccc(C(=O)O)cc4)[C@]31OO2`: the concentration for half-maximal inhibition (IC50) in the test with Plasmodium falciparum [1] turned out to be 15.7 ng/mL (≈ 37.3 nM); in the test with Plasmodium falciparum [3], 63.3 ng/mL (≈ 151 nM). In addition, the Relative potency in test [2] and in test [4] was 0.1 throughout.

With `CO[C@H]1O[C@]2(C)CC[C@H]3CCC[C@@H](CCOC(=O)c4ccccc4)[C@]31OO2`, the half-inhibitory concentration (IC50) was 8.2 ng/mL (≈ 21.8 nM) in the test on Plasmodium falciparum [1] and 29.5 ng/mL (≈ 78.4 nM) with Plasmodium falciparum [3]. The Relative potency was 0.2 in test [2] and 0.1 in test [4].

For `CO[C@H]1O[C@]2(C)CC[C@H]3CCC[C@@H](CCOC(=O)CNC(=O)OC(C)(C)C)[C@]31OO2`, the 50% inhibitory concentration (IC50) in the test on Plasmodium falciparum [1] was found to be 2.5 ng/mL (≈ 5.82 nM); with Plasmodium falciparum [3] it was 3.5 ng/mL (≈ 8.15 nM). Besides, the results for the Relative potency in test [2] and in test [4] were 0.6 and 1.1, respectively.

Turning to `C[C@@H]1CC[C@H]2[C@@H](C)C(=O)O[C@@H]3O[C@@]4(C)CC[C@@H]1[C@]32OO4` [ARTEMISININ], the IC50 in the test with Plasmodium falciparum [1] worked out at 1.4 ng/mL (≈ 4.96 nM); with Plasmodium falciparum [3], 3.9 ng/mL (≈ 13.8 nM). For the same compound, the Relative potency in test [2] and in test [4] was 1 throughout.

`CCN(CC)C(=O)OCC[C@@H]1CCC[C@@H]2CC[C@]3(C)OO[C@]21[C@@H](OC)O3`: the concentration for half-maximal inhibition (IC50) in the test with Plasmodium falciparum [1] is below 0.4 ng/mL; in the test with Plasmodium falciparum [3], 1.7 ng/mL (≈ 4.58 nM). The Relative potency is above 3.5 in test [2] and 2.3 in test [4].

As to `COC(=O)c1ccccc1S(=O)(=O)OCC[C@@H]1CCC[C@@H]2CC[C@]3(C)OO[C@]21[C@@H](OC)O3`, the IC50 in the test with Plasmodium falciparum [1] was 13.2 ng/mL (≈ 28.1 nM); in the test on Plasmodium falciparum [3], 11.3 ng/mL (≈ 24 nM). Also, the Relative potency in test [2] worked out at 0.1; in test [4] it was 0.3.

On to `COC(=O)c1ccc(C(=O)OCC[C@@H]2CCC[C@@H]3CC[C@]4(C)OO[C@]32[C@@H](OC)O4)cc1`, for which the half-inhibitory concentration (IC50) in the test with Plasmodium falciparum [1] is below 1.2 ng/mL; in the test with Plasmodium falciparum [3], above 1.2 ng/mL. The values for the Relative potency in test [2] and in test [4] were above 1.2 and above 3.3, respectively.

As to `CO[C@H]1O[C@]2(C)CC[C@H]3CCC[C@@H](CCOC(=O)c4ccc(C(=O)OCCN(C)C)cc4)[C@]31OO2`, the IC50 was determined as 3.3 ng/mL (≈ 6.71 nM) in the test with Plasmodium falciparum [1] and 12.6 ng/mL (≈ 25.6 nM) in the test on Plasmodium falciparum [3]. Moreover, the Relative potency in test [2] came out at 0.4; in test [4], 0.3.

For `CO[C@H]1O[C@]2(C)CC[C@H]3CCC[C@@H](CCOC(=O)N(C)C)[C@]31OO2`, the IC50 with Plasmodium falciparum [1] came out at 0.8 ng/mL (≈ 2.33 nM); in the test on Plasmodium falciparum [3], 2.9 ng/mL (≈ 8.44 nM). Besides, the Relative potency in test [2] is 1.8; in test [4], 1.3.

On to `CO[C@H]1O[C@]2(C)CC[C@H]3CCC[C@@H](CCOC(=O)N(c4ccccc4)c4ccccc4)[C@]31OO2`, for which the 50% inhibitory concentration (IC50) in the test on Plasmodium falciparum [1] is below 0.2 ng/mL; in the test with Plasmodium falciparum [3], 0.9 ng/mL (≈ 1.92 nM). Moreover, the Relative potency in test [2] is above 7; in test [4], 4.3.

As to `CCN(CC)C(=O)c1ccc(C(=O)OCC[C@@H]2CCC[C@@H]3CC[C@]4(C)OO[C@]32[C@@H](OC)O4)cc1`, the half-inhibitory concentration (IC50) in the test on Plasmodium falciparum [1] and with Plasmodium falciparum [3] was below 1.4 ng/mL each time. In addition, the results for the Relative potency in test [2] and in test [4] were above 1 and above 2.8, respectively.

Take `CCOP(=O)(OCC)OCC[C@@H]1CCC[C@@H]2CC[C@]3(C)OO[C@]21[C@@H](OC)O3`: the half-inhibitory concentration (IC50) was below 0.9 ng/mL in the test with Plasmodium falciparum [1] and 1.1 ng/mL (≈ 2.69 nM) in the test with Plasmodium falciparum [3]. In addition, the Relative potency in test [2] is above 1.6; in test [4], 3.5.

In the case of `CO[C@H]1O[C@]2(C)CC[C@H]3CCC[C@@H](CCOS(=O)(=O)c4ccc(C)cc4)[C@]31OO2`, the half-inhibitory concentration (IC50) in the test with Plasmodium falciparum [1] was found to be 1.9 ng/mL (≈ 4.45 nM); with Plasmodium falciparum [3], 5.6 ng/mL (≈ 13.1 nM). Further, the Relative potency in test [2] and in test [4] was 0.7 throughout.

In the case of `CO[C@H]1O[C@]2(C)CC[C@H]3CCC[C@@H](CCOCc4ccccc4)[C@]31OO2`, the half-maximal inhibitory concentration (IC50) with Plasmodium falciparum [1] worked out at 0.4 ng/mL (≈ 1.1 nM); in the test on Plasmodium falciparum [3], 5.4 ng/mL (≈ 14.9 nM). Besides, the Relative potency in test [2] is 3.5; in test [4], 0.7.

For the compound `CO[C@H]1O[C@]2(C)CC[C@H]3CCC[C@@H](CCOCc4c(C)noc4C)[C@]31OO2`, the IC50 worked out at 0.5 ng/mL (≈ 1.31 nM) in the test on Plasmodium falciparum [1] and 7.6 ng/mL (≈ 19.9 nM) with Plasmodium falciparum [3]. The Relative potency in test [2] amounted to 2.8; in test [4], 0.5.

Take `COCC[C@@H]1CCC[C@@H]2CC[C@]3(C)OO[C@]21[C@@H](OC)O3`: the figures for the IC50 in the test on Plasmodium falciparum [1] and in the test on Plasmodium falciparum [3] were 3.7 ng/mL (≈ 12.9 nM) and 10.7 ng/mL (≈ 37.4 nM), respectively. Moreover, the Relative potency in test [2] and in test [4] was 0.4 throughout.

Turning to `CO[C@H]1O[C@]2(C)CC[C@H]3CCC[C@@H](CCOS(=O)(=O)c4cccc5c(N(C)C)cccc45)[C@]31OO2`, the IC50 in the test on Plasmodium falciparum [1] amounted to 1.2 ng/mL (≈ 2.37 nM); in the test with Plasmodium falciparum [3], 16.3 ng/mL (≈ 32.2 nM). The Relative potency in test [2] amounted to 1.2; in test [4] it was 0.2.
